Compound activity from PubChem.
esBAF inh: Bmi1 luciferase reporter increase in mESCs, primary screen, esBAF inhibitor project, mouse ES cells, Bmi1 luciferase knock-in, single point. 24 h; 100% = twice the neutral-well signal. reporter increase, % at 12.5 µM. 350,000 compounds, 2% hits; in the data active = activation above about 40%; inconclusive = no clear call, values can overlap the other calls;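 also: 0% = median of the plate's neutral control wells and 100% = double that signal; a rise in the Bmi1 reporter signal indicates esBAF inhibition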
Wnt act: Wnt/beta-catenin pathway activators, primary screen, cell-based, plate reader, single point; Wnt/beta-catenin reporter cell assay, activator; 300,000 compounds, 1.2% hits; activation, % at 9.35 µM; AID 743398, 2014; in the data active = activation above about 30%, passing the limit was not always enough; inconclusive = no clear call, values can overlap the other calls;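 also: 0% = neutral control wells and 100% = positive control wells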
Casp6 inh: human caspase-6 inhibitors, primary screen, biochemical, VEID-R110 fluorescence, single point, set 2; P55212; purified caspase-6, Z-VEID-R110 cleavage fluorescence; inhibition, % at 12.5 µM; 350,000 compounds, 0.53% hits;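 active = mean inhibition across replicates at least about 35%, with every replicate also reaching that limit, limit read from the data; inconclusive = only one of the two criteria met; inactive = neither criterion met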;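 also: 0% = median of neutral control wells and 100% = no fluorescence left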
Target sequence (P55212 24-179 limits assumed): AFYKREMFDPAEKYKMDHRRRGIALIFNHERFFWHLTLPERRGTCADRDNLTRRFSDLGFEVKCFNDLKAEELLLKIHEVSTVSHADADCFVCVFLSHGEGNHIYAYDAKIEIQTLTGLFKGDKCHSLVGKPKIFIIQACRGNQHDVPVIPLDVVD
Target sequence (P55212 194-293 limits assumed): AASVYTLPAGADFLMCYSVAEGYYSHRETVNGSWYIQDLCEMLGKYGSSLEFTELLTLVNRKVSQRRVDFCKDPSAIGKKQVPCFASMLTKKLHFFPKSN
MITF TRPM1 HTS: activators of MITF-driven TRPM1 promoter reporter, primary screen, cell-based, SK-MEL-5, luciferase, single point. SK-MEL-5 TRPM1-promoter luciferase, 24 h; % of positive control, neutral wells = 0. activation, % at 12.5 µM. 300,000 compounds, 0.75% hits;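 active = mean activation of at least 80% with every replicate also reaching 80%; inconclusive = mean reaches 80% but some replicate falls short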;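 also: 0% = neutral control wells and 100% = parthenolide positive control wells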
NSD2 HMT inh: NSD2 histone methyltransferase inhibitors, primary screen, biochemical, AlphaScreen, single concentration, set 2. NSD2 peptide methylation, 120 min. inhibition, % at 12.5 µM. 310,000 compounds, 0.54% hits; in the data active = inhibition above about 50%
Xi reactivation: activators of inactive X chromosome reactivation, primary screen, imaging, XiGFP fibroblasts, GFP high-content imaging, set 2. XiGFP mouse fibroblasts, % GFP-positive cells imaging, 3 d; cells co-treated with 5-aza-dC sensitizer; scaled so ellipticine positive control = 100%. activation, % at 7.58 µM. 360,000 compounds, 0.055% hits. AID 743238, 2013;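 active = mean normalized replicate activation at least 10% and every replicate at or above 10%; inconclusive = only one of the two criteria met; inactive = mean below 10% and not all replicates reach 10%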;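 also: 0% = median of on-plate neutral control wells and 100% = ellipticine 6 µM median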
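assay system = SV40-immortalized XiGFP fibroblast cells, line 68-5-11 | buffer or medium = DMEM plus 5-aza-dC sensitizer | doses = single-point pinned compound dosing | times = 3-day compound exposure, then 15 min fixation at room temperature | benchmarks = positive control ellipticine, 6 µM final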
Starred values were filed as active, the others as inactive; ? = inconclusive; / = no result shown. In the library only some 3% were active in any assay of this set; here they are far more common.

SMILES	esBAF inh	Wnt act	Casp6 inh	MITF TRPM1 HTS	NSD2 HMT inh	Xi reactivation
O=C(C[C@H]1C[C@@H]2c3cc(NC(=O)C4CCOCC4)ccc3O[C@@H]2[C@H](CO)O1)NCc1ccccn1	-4	/	0	/	/	0
Cc1cc2oc(C(=O)Nc3nonc3C)c(C)c2cc1C	77*	?	0	120*	1	0
Cc1noc(C)c1NC(=O)Nc1ccc2c(c1)C(=O)N([C@@H](C)CO)C[C@@H](C)[C@H](CN(C)Cc1ccncc1)OCCCC[C@H](C)O2	-2	/	-3	/	/	0
Cc1nc(Nc2ccccc2)sc1C(=O)Nc1ccccc1	/	15	1	62	-2	0
CC1CCN(Cc2nc(-c3ccccc3)no2)CC1	55*	/	/	/	-2	/
CCCCn1c(NC(=O)c2ccco2)c(S(=O)(=O)c2ccc(C)cc2)c2nc3ccccc3nc21	/	7	15	7	/	0
CCc1ccc2nc(NC(=O)C3CCN(c4ncnc5sc(C)c(C)c45)CC3)sc2c1	60*	22	0	20	4	0
Cc1ccc(C(=O)CCC2CCCCC2=O)cc1 (centres undefined)	45*	-3	2	72	-2	/
O=C(Cc1ccccc1F)Nc1ccc2c(c1)CCC2	72*	17	2	129*	-8	0
Cc1nnc(NC(=O)CCNC(=O)c2ccccc2Cl)s1	/	-1	0	-4	-5	0
COCCOC(=O)N1C(=O)[C@@]2(c3cc(C#CCCO)ccc31)[C@H](c1ccccc1OCCO)N1[C@H](c3ccccc3)[C@H](c3ccccc3)OC(=O)[C@H]1[C@@H]2C(=O)N1CCN(c2ncccn2)CC1	/	/	0	/	/	/
Cn1cccc1C(=O)OCC(=O)N1CCc2ccccc2C1	31	7	4	/	1	0
CO[C@@H]1CN(C)C(=O)c2ccc(NC(=O)c3nc4ccccc4s3)cc2OC[C@@H](C)N(Cc2cncnc2)C[C@H]1C	40	/	-2	/	/	0
C(=C\n1nnc2ccccc21)/c1ccccn1	-13	34*	-1	42	/	0
C=CCc1c(C)nc2ccc(C(=O)OCC)cc2c1Cl	53*	2	-2	44	-1	0
O=[N+]([O-])c1ccccc1-c1cc(-c2ccccc2O)n[nH]1	55*	36*	/	45	4	0
NC(=O)c1ccsc1NC(=O)COc1ccccc1	65*	-3	11	70	2	/
C[C@@H]1CN([C@H](C)CO)C(=O)Cc2cc(NC(=O)C3CC3)ccc2O[C@H]1CN(C)C	1	/	2	/	/	0
Cc1ccsc1/C=N/Nc1nc2ccccc2s1	/	61*	0	39	0	0
COc1ccc2c3c(n(C)c2c1)[C@@H](CO)N(C(=O)CN1CCOCC1)CC31CCN(C(=O)CC2CC2)CC1	/	/	/	/	/	0
COc1ccc(NC(=O)n2ncc3c(C)cccc32)cc1OC	53*	3	4	106*	1	0
Fc1ccc(-c2ncc3ccccn23)cc1	/	11	-1	-9	4	0
C=CCSc1nnc2c(n1)OC(c1cccnc1)Nc1ccccc1-2 (centres undefined)	/	54*	/	13	1	/
C[C@H](CO)N1C[C@H](C)[C@H](CN(C)S(=O)(=O)c2cn(C)cn2)OCCCC[C@H](C)Oc2ccc(NC(=O)Nc3ccc(F)cc3)cc2C1=O	-1	/	-1	/	/	0
COc1ccc(CNC(=O)c2ccc(C(C)(C)C)cc2)cc1	/	6	0	102*	-2	0
SMILES	esBAF inh	Wnt act	Casp6 inh	MITF TRPM1 HTS	NSD2 HMT inh	Xi reactivation
COCC#Cc1cnc2c(c1)C(=O)N([C@@H](C)CO)C[C@H](C)[C@H](CN(C)C(C)=O)O2	-2	/	1	/	/	-1
C[C@@H]1CN([C@H](C)CO)C(=O)c2cc(NC(=O)Cc3cn(C)c4ccccc34)ccc2O[C@@H]1CN(C)C(=O)Nc1cccc2ccccc12	4	/	1	/	/	0
O=C(Nc1ccc2c(c1)OC1(CCCC1)O2)C1CC1	42*	/	/	37	0	/
O=C(Nc1nnc(CCc2ccccc2)s1)c1cccs1	46*	/	/	26	-6	/
COC(=O)C[C@@H]1C[C@@H]2c3cc(NC(=O)Nc4ccc(C(F)(F)F)cc4)ccc3O[C@@H]2[C@@H](CO)O1	/	/	/	/	/	0
O=C(CSc1nc2ccccc2s1)N1CCCCC1	82*	19	-1	74	-4	/
C#CCSc1nnc(-c2ccc(O)cc2)o1	69*	46*	5	?	-6	0
O=C(/C=C/c1ccco1)Oc1cccc2cccnc12	/	0	13	-16	-1	0
O=C(C[C@@H]1C[C@H]2c3cc(NC(=O)c4cccnc4)ccc3O[C@H]2[C@H](CO)O1)NCc1ccccn1	-3	/	-4	/	/	0
C[C@@H]1CN([C@@H](C)CO)S(=O)(=O)c2ccc(C3=CCCC3)cc2O[C@@H]1CN(C)Cc1ccccc1	-2	/	0	/	/	-1
Clc1ccccc1CN1CCN(/N=C/C=C\c2ccco2)CC1	/	4	15	25	2	0
CCCc1cc(=O)n2[nH]c(-c3ccc(Br)cc3)cc2n1	48*	/	/	61	1	/
CC(=O)NC1C(=O)N(CCN2CCOCC2)c2ccc(Cl)cc21 (centres undefined)	-1	0	40*	-4	-3	0
COc1ccccc1S(=O)(=O)N[C@@H]1CC[C@H](CC(=O)NCc2cccc(F)c2)O[C@@H]1CO	3	/	2	/	/	0
Cc1cccc(CC(C)NC(=O)c2cc(COc3ccc(C)c(C)c3)on2)n1 (centres undefined)	/	15	-1	13	0	0
O=S(=O)(Cc1ccccc1)NCC[C@@H]1CC[C@@H](NS(=O)(=O)c2ccc(F)cc2)[C@H](CO)O1	-4	/	/	/	/	0
O=C(/C=C/c1ccc([N+](=O)[O-])cc1)c1ccco1	2	3	-3	2	10	0
COc1ccc(-n2c(C)cc(C(=O)NC3CCCCC3)c2C)cc1	54*	18	0	43	4	/
COCCOC(=O)c1[nH]c2c(c1C)C(=O)C(C(=O)OC)C(C)C2 (centres undefined)	31	7	-1	73	/	0
O=S(=O)(Nc1nc2ccccc2nc1N1CCc2ccccc2C1)c1ccc(Br)cc1	/	/	/	34	0	0
C[C@H](O)C#Cc1ccc2c(c1)O[C@H](CN(C)C(=O)c1ccccc1)[C@H](C)CN([C@@H](C)CO)S2(=O)=O	-1	/	0	/	/	-1
COc1cc(NC(=O)c2ccc(N3CCCC3=O)cc2)cc(OC)c1	59*	-2	-3	62	-2	0
CCN1CCc2c(sc(NC(=O)c3ccc(S(=O)(=O)N(CC)c4ccccc4)cc3)c2C(N)=O)C1	1	-2	-2	-17	7	73*
CN1C(=O)c2cc(NC(=O)C3CC3)ccc2OC[C@H]2O[C@@H](CC(=O)O)CC[C@@H]21	/	/	37*	/	/	0
O=C(NC1CCCCC1)N(c1ccccc1)c1nnc(-c2cccc([N+](=O)[O-])c2)s1	66*	12	1	/	2	0
C[C@H](CO)N1C[C@H](C)[C@H](CN(C)S(=O)(=O)c2cccc(F)c2)Oc2ncccc2C1=O	-4	/	-3	/	/	0
O=C(CCc1ccco1)CCc1ccco1	/	-3	76*	5	-2	0
Cc1nc2cc3c(cc2c(C)c1C(=O)OC(C)C)OCO3	46*	16	/	47	-3	0
